Consider 9 compounds from publication PMC4767723 (Drugs in R&D, 2016).

Data set [1] is classed as in vivo, human. The following applies: for Change in AUCss on fostamatinib co-administration with OC / Change in Cmax,ss on fostamatinib co-administration with OC: increase in exposure.
Data set [2] concerns progesterone, luteinizing hormone, follicle-stimulating hormone, sex hormone-binding globulin. Description: OC interaction study, pharmacodynamics. The format is in vivo, human.
For data set [3], the system named is international normalized ratio (INR). Description: Warfarin interaction study, pharmacodynamics. Also on record: species or system human. The following applies: in vivo.
Data set [4] can be described thus: Safety and tolerability, all three studies. The format is in vivo, human. The essentials:
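Healthy subjects. Safety set was everyone given at least one dose of investigational product, with all available data used. Assessed throughout: incidence and severity of adverse events, clinical laboratory data, vital signs, 12-lead ECG and physical examination. AEs were tabulated by MedDRA. In the statin study, single statin doses were given alone and then with fostamatinib in a two-period, fixed-sequence design.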

A further data set deals with BCRP. The note with it: read-out: half maximal inhibitory concentration (IC50), BCRP; in vitro; ref AstraZeneca, data on file; cited from earlier work.
For data set [5] the following is noted: for Increase in AUC with fostamatinib / Individual Cmax differences (warfarin alone to warfarin plus fostamatinib): human; for Increase in AUC with fostamatinib / Individual Cmax differences (warfarin alone to warfarin plus fostamatinib) / Individual AUC differences / Prolongation of t½λz: in vivo.
Experiment in data set [6]: not given
The source holds these as a separate data set.

For data set [7] the following is noted: typical value; not determined in the current studies; cited from earlier work.
The conditions of data set [8]: cited from earlier work.
[9] abbreviates: fostamatinib co-administration with OC.

Like-named read-outs stand apart in the source and are kept apart here.

Consider `C#C[C@]1(O)CC[C@H]2[C@@H]3CCc4cc(O)ccc4[C@H]3CC[C@@]21C` [Ethinyl estradiol, ethinyl estradiol], for which, in data set [1] (geometric LS mean ratio), the “AUCss ratio Microgynon + fostamatinib/microgynon alone” value was 128.2% and the “Cmax,ss ratio Microgynon + fostamatinib/microgynon alone” value was 134.3%. In data set [1], the “Change in AUCss on fostamatinib co-administration with OC” value stood at 28% and the “Change in Cmax,ss on fostamatinib co-administration with OC” value was 34%.
In the case of `COc1cc(Nc2ncc(F)c(Nc3ccc4c(n3)N(COP(=O)(O)O)C(=O)C(C)(C)O4)n2)cc(OC)c1OC` [Fostamatinib, fostamatinib], in data set [2] (setting [9]), the “Decrease in exposure to follicle-stimulating hormone” value is reported as “≈ 20%” and the “Decrease in exposure to luteinizing hormone” value is listed as “≈ 20%”. In data set [2] (in vivo), the “Luteinizing hormone AUCss ratio Microgynon + fostamatinib/microgynon alone” value was determined as 83.2%, the “Luteinizing hormone Cmax,ss ratio Microgynon + fostamatinib/microgynon alone” value was 75.6%, the “Progesterone AUCss ratio Microgynon + fostamatinib/microgynon alone” value turned out to be 104.3% and the “Progesterone Cmax,ss ratio Microgynon + fostamatinib/microgynon alone” value stood at 99.8%. Further, in data set [3], the “AUCINR,0–168 ratio Warfarin + fostamatinib/warfarin alone” value was found to be 97.0% and the “INRmax ratio Warfarin + fostamatinib/warfarin alone” value came to 89.7%. Also, in data set [4], the Tolerability result is reported as “well tolerated”. The IC50 in the data set on BCRP was 50 nM.
Consider `C#C[C@]1(O)CC[C@H]2[C@@H]3CCC4=CC(=O)CC[C@@H]4[C@H]3CC[C@@]21CC` [Levonorgestrel, levonorgestrel], for which the “AUCss ratio Microgynon + fostamatinib/microgynon alone” value in data set [1] (geometric LS mean ratio) was 105.1%. In [1], the “Change in AUCss on fostamatinib co-administration with OC” value amounted to 5% and the “Change in Cmax,ss on fostamatinib co-administration with OC” value was −3%.
Turning to `COc1cc(Nc2ncc(F)c(Nc3ccc4c(n3)NC(=O)C(C)(C)O4)n2)cc(OC)c1OC` [R406], the “Cmax,ss, geometric mean” value was 812 ng/mL in [1] (Fostamatinib + OC, period 2 day 21) and 557 ng/mL in [5] (Fostamatinib + warfarin). Further, the Increase in exposure entry (fostamatinib combined with rosuvastatin) is listed as “≈ 10%” and the Increase in exposure result in data set [6] (fostamatinib combined with simvastatin) is on record as “≈ 10%”. In addition, in the data set on BCRP, the IC50 was 31 nM. Besides, the half-life in [7] is given as ~ 14 h.
As to `CC(=O)C[C@H](c1ccccc1)c1c(O)c2ccccc2oc1=O` [R-Warfarin, R-warfarin], in data set [5], the “Increase in AUC with fostamatinib” value was 18%, the “Individual Cmax differences (warfarin alone to warfarin plus fostamatinib)” value is reported as −16.1 to 22%, the “Individual AUC differences” value was 5.0-33.0% and the “Prolongation of t½λz” value is recorded as “approximately 6 h”.
`CC(C)c1nc(N(C)S(C)(=O)=O)nc(-c2ccc(F)cc2)c1/C=C/[C@@H](O)C[C@@H](O)CC(=O)O` [Rosuvastatin, rosuvastatin]: where the note is “human, in vivo”, the “Increase in AUC with fostamatinib” value came out at 96% and the “Increase in Cmax with fostamatinib” value is reported as 88%. The “absorption (restricted by BCRP)” value in data set [8] is given as 50%.
As to `CC(=O)C[C@@H](c1ccccc1)c1c(O)c2ccccc2oc1=O` [S-Warfarin, S-warfarin], in data set [5], the “Increase in AUC with fostamatinib” value is listed as 13%, the “Individual Cmax differences (warfarin alone to warfarin plus fostamatinib)” value is listed as −25.6 to 27%, the “Individual AUC differences” value is given as 0.0-36.0% and the “Prolongation of t½λz” value is “approximately 6 h”.
For the compound `CCC(C)(C)C(=O)O[C@H]1C[C@@H](C)C=C2C=C[C@H](C)[C@H](CC[C@@H](O)C[C@@H](O)CC(=O)O)[C@H]21` [Simvastatin acid, simvastatin acid], in [6] (human, in vivo), the “Decrease in half-life in the presence of fostamatinib” value is reported as “about 1.5 h”, the “Increase in AUC with fostamatinib” value is recorded as 74% and the “Increase in Cmax with fostamatinib” value came to 83%.
In the case of `CCC(C)(C)C(=O)O[C@H]1C[C@@H](C)C=C2C=C[C@H](C)[C@H](CC[C@@H]3C[C@@H](O)CC(=O)O3)[C@H]21` [Simvastatin, simvastatin], in [6] (human, in vivo), the “Change in tmax with fostamatinib” value is “marginal change” and the “Decrease in half-life in the presence of fostamatinib” value was “approximately 3 h”. For the same compound, in [6] (with fostamatinib), the “Net apparent reduction in clearance” value is on record as 40.3%.
